Test results taken from ChEMBL document CHEMBL4043167, “Identification of pyrazolopyrimidine arylsulfonamides as CC-chemokine receptor 4 (CCR4) antagonists” (Bioorg Med Chem, 2017).
In brackets after ≈: the same amount, converted by molar mass. Activity calls are given as the source filed them. The rule behind the calls is not given here.

Assays:
[1] = target: T1, C-C chemokine receptor type 4 (Homo sapiens, UniProt P51679); assay: Antagonist activity at human recombinant CCR4 receptor expressed in CHO cell membranes by [35S]GTPgammaS binding assay; format: functional
T1 sequence (P51679 whole entry): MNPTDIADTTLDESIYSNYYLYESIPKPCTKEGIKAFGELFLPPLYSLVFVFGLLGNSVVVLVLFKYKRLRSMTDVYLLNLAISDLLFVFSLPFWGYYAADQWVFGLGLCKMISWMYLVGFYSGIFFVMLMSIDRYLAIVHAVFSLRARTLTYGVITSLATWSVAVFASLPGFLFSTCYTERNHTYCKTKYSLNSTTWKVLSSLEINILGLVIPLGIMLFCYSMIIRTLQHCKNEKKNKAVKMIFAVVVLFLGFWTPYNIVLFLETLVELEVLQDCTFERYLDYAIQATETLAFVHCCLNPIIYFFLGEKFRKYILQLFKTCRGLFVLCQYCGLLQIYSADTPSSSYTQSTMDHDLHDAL

[2] = Kinetic solubility of the compound by chemiluminescent nitrogen detection assay; format: physicochemical; conditions: read-out: Kinetic_solubility
[3] = Lipophilicity, log D of the compound by chromatographic analysis; format: physicochemical
How it was run: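 Chromatographic logD measured at pH 7.4 (chromlogD7.4).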

[4] = target: T1, C-C chemokine receptor type 4; assay: (§1) Antagonist activity at CCR4 receptor in human whole blood assessed as F-actin polymerization after 30 mins by FACS-based flow cytometric analysis; conditions: read-out: pA2 (converted)
albumin = albumin (Homo sapiens, UniProt P02768); assay: Binding affinity to HSA; format: ADME; conditions: human serum albumin (HSA), read-out: PB (converted)
Sequence of albumin (P02768 whole entry): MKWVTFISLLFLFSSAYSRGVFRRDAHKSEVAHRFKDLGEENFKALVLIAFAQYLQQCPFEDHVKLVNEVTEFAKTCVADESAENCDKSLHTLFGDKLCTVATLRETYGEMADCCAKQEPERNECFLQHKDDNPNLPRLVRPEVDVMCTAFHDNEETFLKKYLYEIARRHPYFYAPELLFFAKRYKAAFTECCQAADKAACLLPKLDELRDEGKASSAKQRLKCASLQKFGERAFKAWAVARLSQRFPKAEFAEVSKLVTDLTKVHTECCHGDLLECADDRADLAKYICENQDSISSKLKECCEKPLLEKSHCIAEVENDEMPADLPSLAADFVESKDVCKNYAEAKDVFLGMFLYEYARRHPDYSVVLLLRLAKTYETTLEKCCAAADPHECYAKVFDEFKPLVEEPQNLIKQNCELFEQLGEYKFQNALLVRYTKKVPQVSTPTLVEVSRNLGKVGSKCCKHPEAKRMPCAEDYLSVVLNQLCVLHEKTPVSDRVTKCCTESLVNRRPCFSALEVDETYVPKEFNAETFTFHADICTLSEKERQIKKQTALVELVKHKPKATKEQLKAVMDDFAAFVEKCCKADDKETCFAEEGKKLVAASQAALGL

[5] = Oral bioavailability in Sprague Dawley (crl:CD(SD)) rat at 1 mg/kg by LCMS/MS method; format: ADME, organism-based; conditions: in vivo
How it was run: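 Rat given an oral dose of 1 mg/kg, with a 1 mg/kg IV dose for comparison; oral bioavailability calculated.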

[6] = Half life in Sprague Dawley (crl:CD(SD)) rat at 1 mg/kg, iv by LCMS/MS method; format: ADME, organism-based; conditions: in vivo
How it was run: (§2)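 Rat given a single IV dose of 1 mg/kg; blood clearance, half-life and volume of distribution derived from the IV profile.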

[7] = target: T2, C-C chemokine receptor type 4 (Homo sapiens) (UniProt P51679); assay: as §1
T2 sequence (whole entry): T1 sequence (P51679 whole entry)

Rattus norvegicus = assay: Clearance in Sprague Dawley (crl:CD(SD)) rat at 1 mg/kg, iv by LCMS/MS method; format: ADME, organism-based; conditions: in vivo; how it was run: as §2
[8] = Volume of distribution at steady state in Sprague Dawley (crl:CD(SD)) rat at 1 mg/kg, iv by LCMS/MS method; format: ADME, organism-based; conditions: in vivo, read-out: Vdss; how it was run: as §2
[9] = Clearance in rat microsomes; format: ADME, Microsome
[10] = Clearance in human microsomes; format: ADME, Microsome
[11] = Oral bioavailability in Beagle dog at 1 mg/kg by LCMS/MS method; format: ADME, organism-based, Canis lupus familiaris; conditions: in vivo
[12] = Half life in Beagle dog at 1 mg/kg by LCMS/MS method; format: ADME, organism-based, Canis lupus familiaris; conditions: in vivo
[13] = Volume of distribution at steady state in Beagle dog at 1 mg/kg by LCMS/MS method; format: ADME, organism-based, Canis lupus familiaris; conditions: in vivo, read-out: Vdss
Canis familiaris = assay: Clearance in Beagle dog at 0.5 mg/kg by LCMS/MS method; conditions: in vivo
[14] = Clearance in dog microsomes; format: ADME, Canis lupus familiaris, Microsome

| SMILES | IC50 [1] [nM] | solubility kinetic [2] [µM] | chromatographic logD [3] | also measured |
| --- | --- | --- | --- | --- |
| COc1nc(NS(=O)(=O)c2cccc(Cl)c2Cl)c2c(OC)nn(C)c2n1 | 794 | 148 (≈ 61.9 µg/mL) | 1.9 |  |
| COc1nn(C(C)C)c2ncnc(NS(=O)(=O)c3cccc(Cl)c3Cl)c12 | 251 | 404 (≈ 168 µg/mL) | 4.5 |  |
| COc1ccc(COc2nc(Br)cnc2NS(=O)(=O)c2ccc(C)cc2)cc1OCCN(C)C |  | 309 (≈ 170 µg/mL) | 3.1 |  |
| COc1nn(C2COC2)c2ncnc(NS(=O)(=O)c3cccc(Cl)c3Cl)c12 | 251 | 142 (≈ 61.1 µg/mL) | 2.1 |  |
| COc1nn(C)c2nc(N(C)C)nc(NS(=O)(=O)c3cccc(Cl)c3Cl)c12 | 631 | ≥ 626 | 4 |  |
| COCCOc1nn(C)c2ncnc(NS(=O)(=O)c3cccc(Cl)c3Cl)c12 | 794 | ≥ 463 | 2.3 |  |
| COc1ccc2c(cnn2C)c1NS(=O)(=O)c1cccc(Cl)c1Cl | 10000 | 175 (≈ 67.6 µg/mL) | 5 |  |
| COCCn1nc(OC)c2c(NS(=O)(=O)c3cccc(Cl)c3Cl)ncnc21 | 316 | ≥ 442 | 2.6 |  |
| COc1nn(C)c2ncnc(NS(=O)(=O)c3ccc(Cl)s3)c12 | 79.4 | ≥ 538 | 1.6 | Kb [4]: > 6310 nM; fraction unbound (albumin): 0.023 |
| COc1nn(CC(=O)O)c2ncnc(NS(=O)(=O)c3cccc(Cl)c3Cl)c12 | 200 | ≥ 483 | 0.8 |  |
| Cn1ncc2c(NS(=O)(=O)c3cccc(Cl)c3Cl)cccc21 | 3160 | 170 (≈ 60.6 µg/mL) | 3.2 |  |
| CNc1nc(NS(=O)(=O)c2cccc(Cl)c2Cl)c2c(OC)nn(C)c2n1 | 79.4 | 376 (≈ 157 µg/mL) | 3.2 |  |
| COc1nn(CCN(C)C)c2ncnc(NS(=O)(=O)c3cccc(Cl)c3Cl)c12 | 3980 | 358 (≈ 159 µg/mL) | 1.6 |  |
| CCNc1nc(NS(=O)(=O)c2cccc(Cl)c2Cl)c2c(OC)nn(C)c2n1 | 251 | 219 (≈ 94.5 µg/mL) | 4.2 |  |
| CCn1[nH]c2ncnc(NS(=O)(=O)c3cccc(Cl)c3Cl)c2c1=O | > 31600 | ≥ 383 | 1.2 |  |
| Cn1ncc2c(NS(=O)(=O)c3cccc(Cl)c3Cl)ncnc21 | 1260 | 476 (≈ 171 µg/mL) | 1.7 |  |
| COc1cccc2c1c(NS(=O)(=O)c1cccc(Cl)c1Cl)nn2C |  | 288 (≈ 111 µg/mL) |  | bioavailability [5]: 24%; half-life [6]: 1.2 h; pA2 [7]: inactive; fraction unbound (albumin): 0.023; clearance (Rattus norvegicus): 17 mL/min/kg; Vd [8]: 0.5 L/kg |
| Cn1nc(NS(=O)(=O)c2cccc(Cl)c2Cl)c2ccccc21 | 2000 | 124 (≈ 44.2 µg/mL) | 4.6 |  |
| O=S(=O)(Nc1ncnc2[nH]nc(O)c12)c1cccc(Cl)c1Cl | 15800 | ≥ 234 | 0.8 |  |
| COc1nn(C)c2ncnc(NS(=O)(=O)c3cccc(Cl)c3Cl)c12 | 63.1 | ≥ 581 | 2.4 | bioavailability [5]: 62%; CL [9]: 0.58 mL/min/g; CL [10]: < 0.53 mL/min/g; half-life [6]: 1.9 h; bioavailability [11]: 100%; Kb [4]: > 6310 nM; half-life [12]: 0.6 h; Vd [13]: 0.3 L/kg; clearance (Canis familiaris): 4 mL/min/kg; CL [14]: 0.65 mL/min/g; fraction unbound (albumin): 0.015; clearance (Rattus norvegicus): 2 mL/min/kg; Vd [8]: 0.3 L/kg |
| COc1n[nH]c2ncnc(NS(=O)(=O)c3cccc(Cl)c3Cl)c12 | 158 | 402 (≈ 150 µg/mL) | 1.8 |  |
| COc1nn(C)c2nc(NC3COC3)nc(NS(=O)(=O)c3cccc(Cl)c3Cl)c12 | 10000 | ≥ 712 | 2.2 |  |

The next lines start with results.

| IC50 [1] [nM] | solubility kinetic [2] [µM] | chromatographic logD [3] | SMILES | also measured |
| --- | --- | --- | --- | --- |
| > 31600 | ≥ 444 | 1.4 | COc1nn(C)c2nc(NCCN(C)C)nc(NS(=O)(=O)c3cccc(Cl)c3Cl)c12 |  |
| 794 | ≥ 438 | 2.3 | CCOc1n[nH]c2ncnc(NS(=O)(=O)c3cccc(Cl)c3Cl)c12 |  |
| 501 | ≥ 490 | 1.1 | COc1nn(CC(N)=O)c2ncnc(NS(=O)(=O)c3cccc(Cl)c3Cl)c12 |  |
| 316 | ≥ 649 | 2.4 | COc1nn(C)c2nc(N)nc(NS(=O)(=O)c3cccc(Cl)c3Cl)c12 |  |
| 794 | 80 (≈ 30.9 µg/mL) | 6.5 | COc1nn(C)c2cccc(NS(=O)(=O)c3cccc(Cl)c3Cl)c12 |  |
| 7940 | ≥ 441 | 3.3 | COCCNc1nc(NS(=O)(=O)c2cccc(Cl)c2Cl)c2c(OC)nn(C)c2n1 |  |
| 3160 | ≥ 551 | 5.2 | COc1nn(C)c2nc(NC(C)C)nc(NS(=O)(=O)c3cccc(Cl)c3Cl)c12 |  |
| 631 | ≥ 509 | 1.3 | CNC(=O)Cn1nc(OC)c2c(NS(=O)(=O)c3cccc(Cl)c3Cl)ncnc21 |  |
| 631 | ≥ 557 | 3.4 | COc1nn(C)c2nc(C)nc(NS(=O)(=O)c3cccc(Cl)c3Cl)c12 |  |
| 12600 | ≥ 310 | 1.7 | Cn1ncc2c(NS(=O)(=O)c3cccc(Cl)c3Cl)ccnc21 |  |
